Test [1] addresses T1, Prolyl 4-hydroxylase subunit alpha-1 (Rattus norvegicus, UniProt P54001). Nature of the test: Compound was evaluated for the inhibition of prolyl 4-hydroxylase.
The target of test [2] is Prolyl 4-hydroxylase subunit alpha-1 (Rattus norvegicus) (UniProt P54001). Put plainly: Compound was evaluated for the inhibition of prolyl 4-hydroxylase at 50 ug/mL.
Test [3] has the same target. Nature of the test: (§1) Compound was evaluated for the inhibition of prolyl 4-hydroxylase. The note with it: concentration not given here. The method, boiled down: (§2)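 Prolyl 4-hydroxylase activity was measured with an indirect assay that follows the conversion of labelled 2-ketoglutarate cosubstrate into labelled succinate. Each point was run in duplicate. IC50 was obtained by interpolation from six-point dose-response curves.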

The target is the same in test [4]. Nature of the test: Compound was evaluated for the inhibition of prolyl 4-hydroxylase at 100 ug/mL.
The target in test [5] is T1, Prolyl 4-hydroxylase subunit alpha-1. Described as §1. The method, boiled down: as §2
For test [6] the target is unchanged. Put plainly: Inhibitory activity against prolyl 4-hydroxylase. The method, boiled down: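 Indirect radiometric assay: conversion of labelled cofactor 2-ketoglutarate into labelled succinate measured. Each point in duplicate; IC50 interpolated from six-point dose-response curves.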
Test [7] has as its target Prolyl 4-hydroxylase subunit alpha-1 (Rattus norvegicus) (UniProt P54001). Put plainly: Compound was evaluated for the inhibition of prolyl 4-hydroxylase at 100 ug/mL.

Data on 16 compounds can be found in ChEMBL document CHEMBL1125483, “Novel inhibitors of prolyl 4-hydroxylase. 3. Inhibition by the substrate analogue N-oxaloglycine and its derivatives” (J Med Chem, 1992).

As a reminder, the IC50 is the concentration that inhibits the measured activity by half. One may read the inhibition as the drop in the measured response relative to a control, in per cent. By Ki is commonly meant a dissociation constant, usually derived from enzyme kinetics or from competition with a known ligand.

T1 sequence (P54001 whole entry): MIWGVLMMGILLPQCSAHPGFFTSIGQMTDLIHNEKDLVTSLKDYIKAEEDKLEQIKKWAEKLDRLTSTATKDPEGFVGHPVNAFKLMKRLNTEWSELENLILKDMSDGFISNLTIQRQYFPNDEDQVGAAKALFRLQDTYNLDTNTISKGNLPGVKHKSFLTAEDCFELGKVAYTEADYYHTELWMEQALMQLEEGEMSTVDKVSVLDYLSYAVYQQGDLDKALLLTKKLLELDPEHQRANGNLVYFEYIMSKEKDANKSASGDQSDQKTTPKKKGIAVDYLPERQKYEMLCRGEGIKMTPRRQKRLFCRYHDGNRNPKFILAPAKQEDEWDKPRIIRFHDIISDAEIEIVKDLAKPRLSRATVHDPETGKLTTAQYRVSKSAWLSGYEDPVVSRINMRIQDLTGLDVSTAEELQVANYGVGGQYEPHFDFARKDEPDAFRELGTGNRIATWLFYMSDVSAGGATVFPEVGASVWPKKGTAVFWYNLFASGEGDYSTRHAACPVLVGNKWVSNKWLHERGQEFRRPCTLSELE
Chain of Prolyl 4-hydroxylase subunit alpha-1 (Rattus norvegicus) (P54001 whole entry): as above

Take `C[C@@H](NC(=O)C(=O)O)C(=O)O`: it took 621 µM to reach half-maximal inhibition in test [1] (IC50).
With `CC(C)(NC(=O)C(=O)O)C(=O)O`, the inhibition in test [2] stood at 26%.
`CCOc1ccc(NC(=O)CNC(=O)C(=O)O)cc1` yielded an inhibition in test [2] of 16%.
Consider `O=C(O)CCNC(=O)C(=O)O`, for which the inhibition in test [3] is 24%.
For `O=C(O)C(=O)NC(Cc1ccccc1)C(=O)O` (stereo not drawn), the inhibition in test [2] turned out to be 18%.
As to `CSCCC(NC(=O)C(=O)O)C(=O)O` (stereo not drawn), in test [4], the inhibition was 9%.
Take `O=C(O)c1ccc(C(=O)O)nc1` [PYRIDINE-2,5-DICARBOXYLIC ACID]: in test [5], half-maximal inhibition (IC50) was put at 5.18 µM. Besides, in test [6], the inhibition constant Ki worked out at 0.8 µM.
Consider `O=C(O)CNC(=O)C(=O)O` [N-OXALYLGLYCINE], for which, in test [5], inhibition was half-maximal at 2.89 µM (IC50) and the Ki was 0.54 µM.
Compound `O=C(O)C(=O)N1CCCC1C(=O)O` (stereo not drawn) yielded an inhibition in test [2] of 10%.
`O=C(O)C(=O)Nc1ccc(C(=O)O)cc1` yielded an inhibition in test [7] of 9%.
In test [5], `CC(NC(=O)C(=O)O)C(=O)O` (stereo not drawn) gave an IC50 of 90.7 µM.
Turning to `CC(C)CC(NC(=O)C(=O)O)C(=O)O` (stereo not drawn), the inhibition in test [2] was 16%.
Turning to `C[C@H](NC(=O)C(=O)O)C(=O)O`, the IC50 in test [5] turned out to be 38.2 µM.
The same measure, in the same setting: with `CS(=O)(=O)NC(=O)CNC(=O)C(=O)O` the figure was 414 µM.
As to `O=C(CNC(=O)C(=O)O)NS(=O)(=O)c1ccccc1`, in test [2], the inhibition came to 34%.
Same read-out and setting: the value for `CN(CC(=O)O)C(=O)C(=O)O` was 10%.
